Results taken from ChEMBL document CHEMBL1122953, “Synthesis and antiarrhythmic and parasympatholytic properties of substituted phenols. 3. Modifications to the linkage region (region 3)” (1985).
Calls of active or inactive are those of the source. No cut-off for these calls is given here.

How the values were obtained:
[1] = species on record: Cavia porcellus; test: Parasympatholytic activity and the % inhibition of guinea pig ileum contractile force at 4 mg/L of base was reported.; format: functional
In short: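 Isolated guinea pig ileum, electrically stimulated so contraction comes from acetylcholine released by postganglionic parasympathetic nerves. After about 60 min equilibration, tension was measured just before and during the steady-state response to drug at 4 mg/L. Result is % inhibition of contractile force.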

[2] = species on record: Canis familiaris; test: Antiarrhythmic activity estimated by using the ouabain intoxicated dog model and the active dose of base in ouabain dog was reported.; format: functional, Canis lupus familiaris, Heart
In short: (§1)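 Dogs; ECG lead II recorded. Ouabain given iv as boluses of 40 µg/kg, then 20 µg/kg 30 min later, then 10 µg/kg every 15 min until a stable ventricular arrhythmia (>95% ectopic ventricular complexes) persisted 15 min. Test drug infused iv at 0.5 mg/kg per min until normal sinus rhythm held at least 10 min. Active dose is the mean of experiments ± SEM.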

[3] = species on record: Canis familiaris; test: Antiarrhythmic activity estimated by using the ouabain intoxicated dog model and the active dose of base in ouabain dog was reported; Not effective; format: functional, organism-based; details: Canis lupus familiaris; Heart; in short: as §1
[4] = species on record: Canis familiaris; test: Dose at which ouabain dog failed to produce normal sinus rhythm; format: functional, Canis lupus familiaris; in short: as §1
[5] = species on record: Canis familiaris; test: Dose at which ouabain dog caused ventricular flutter; format: functional, Canis lupus familiaris, Heart; in short: as §1
[6] = test system: Canis familiaris; test: Antiarrhythmic activity estimated by using the ouabain intoxicated dog model and the active dose of base in ouabain dog was reported at a dose of 20 mg/kg; Not effective; format: functional, organism-based; set-up: dose 20 mg/kg; details: Canis lupus familiaris, Heart; in short: as §1
[7] = test system: Canis familiaris; test: Antiarrhythmic activity estimated by using the ouabain intoxicated dog model and the active dose of base in ouabain dog was reported. at a dose of 10 mg/kg; Not effective; format: functional, organism-based; set-up: dose 10 mg/kg; details: Canis lupus familiaris, Heart; in short: as §1

COc1ccc(C(=O)c2cc(CN3CCCC3)c(O)c(CN3CCCC3)c2)cc1
Inhibition [1]: 12%
Dose [2]: 4.5 mg/kg

Cc1ccccc1NC(=O)c1cc(CN2CCCC2)c(O)c(CN2CCCC2)c1
Dose [2]: 2.9 mg/kg

C=C[C@H]1CN2CC[C@H]1C[C@@H]2[C@@H](O)c1ccnc2ccc(OC)cc12 [QUINIDINE]
Inhibition [1]: 62%
Dose [2]: 10.5 mg/kg

O=C(Nc1ccccc1)Nc1cc(CN2CCCC2)c(O)c(CN2CCCC2)c1
Dose [2]: 3.6 mg/kg

O=C(Nc1cc(CN2CCCCC2)c(O)c(CN2CCCCC2)c1)c1ccccc1
Inhibition [1]: 33%
Dose [2]: 3 mg/kg

Cl.Oc1c(CN2CCCC2)cc(Cc2ccccc2)cc1CN1CCCC1
Inhibition [1]: 14.3%
DOSE [3]: inactive

Cc1cccc(C)c1NC(=O)c1cc(CN2CCCC2)c(O)c(CN2CCCC2)c1
Dose [2]: 4.5 mg/kg

O=S(=O)(Nc1cc(CN2CCCC2)c(O)c(CN2CCCC2)c1)c1ccccc1
Dose [2]: 10 mg/kg

Cc1ccccc1C(=O)Nc1cc(CN2CCCC2)c(O)c(CN2CCCC2)c1
Dose [2]: 2.7 mg/kg

CN(C(=O)c1ccccc1)c1cc(CN2CCCC2)c(O)c(CN2CCCC2)c1
Inhibition [1]: 5%
Dose [2]: 16.2 mg/kg

O=C(c1ccc(Cl)cc1)c1cc(CN2CCCC2)c(O)c(CN2CCCC2)c1
Dose [2]: 4.8 mg/kg

CCN(CC)CCNC(=O)c1ccc(N)cc1.Cl [PROCAINAMIDE HYDROCHLORIDE]
Inhibition [1]: 0%
Dose [2]: 29 mg/kg

Cl.Oc1c(CN2CCCC2)cc(OCc2ccccc2)cc1CN1CCCC1
Inhibition [1]: 62%
Dose [2]: 2 mg/kg

Oc1c(CN2CCCC2)cc(Nc2ccccc2)cc1CN1CCCC1
Dose [2]: 5 mg/kg
Dose [4]: 17.5 mg/kg

O=C(Nc1ccccc1)c1cc(CN2CCCC2)c(O)c(CN2CCCC2)c1
Inhibition [1]: 31%
Dose [2]: 2.8 mg/kg

O=C(c1ccccc1)c1cc(CN2CCCC2)c(O)c(CN2CCCC2)c1
Inhibition [1]: 9%
Dose [2]: 2.4 mg/kg

O=C(/C=C/c1ccccc1)Nc1cc(CN2CCCC2)c(O)c(CN2CCCC2)c1
Dose [5]: 8 mg/kg
Dose [2]: 14 mg/kg

O=C(Nc1cc(CN2CCOCC2)c(O)c(CN2CCOCC2)c1)c1ccccc1
Dose [2]: 16.5 mg/kg

CC(C)N(CCC(C(N)=O)(c1ccccc1)c1ccccn1)C(C)C (configuration not stated) [DISOPYRAMIDE]
Inhibition [1]: 81%
Dose [2]: 4.4 mg/kg

O=C(Nc1cc(CN2CCCC2)c(O)c(CN2CCCC2)c1)c1ccccc1
Dose [2]: 3.4 mg/kg

O=C(Nc1nccs1)c1cc(CN2CCCC2)c(O)c(CN2CCCC2)c1
DOSE [6]: inactive

Oc1c(CN2CCCC2)cc(Nc2ncnc3ccccc23)cc1CN1CCCC1 [CHANGROLIN]
Inhibition [1]: 43%
Dose [2]: 5.5 mg/kg

Cc1cccc(C)c1C(=O)Nc1cc(CN2CCCC2)c(O)c(CN2CCCC2)c1
Dose [2]: 3.2 mg/kg

O=C(c1cc(CN2CCCC2)c(O)c(CN2CCCC2)c1)c1cc(CN2CCCC2)c(O)c(CN2CCCC2)c1
DOSE [7]: inactive
